Calls of active or inactive are those of the source.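 The calls were made as follows: active = mean inhibition at 10 µM of 50% or more; inactive = mean inhibition at 10 µM below 50%.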
System: Huh-7.5 HCV Rluc replicon, luciferase luminescence, 72 h
Experiment: HCV RNA replication inhibitors in Huh-7.5 cells – cell-based, luminescence, Renilla luciferase replicon, orthogonal assay for HCV NS3 helicase inhibitor project, late-stage follow-up (AID 623962)
Conditions: at 10 µM; active compounds read high
How it was run: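 Material: Huh-7.5 human hepatoma cells with HCV replicon–Renilla luciferase fusion. Incubation: 4-5 h attachment, 72 h compound exposure at 37 °C. Measured by: Renilla luciferase luminescence from cell lysate after freeze/thaw lysis. Controls: DMSO-treated cells as uninhibited reference.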

For `CN1CCN(Cc2cc(CN3CCN(C)CC3)c(O)c(=O)c(CN3CCN(C)CC3)c2)CC1`, the inhibition was 46% (inactive).

Compound `COc1ccc(C(=O)Nc2ccc(-c3nc4ccc(-c5nc6ccc(C)c(S(=O)(=O)O)c6s5)cc4s3)cc2)cc1` has an inhibition of 64%.
